In brackets after ≈: the same amount, converted by molar mass. Activity calls are given as the source filed them. The rule behind the calls is not given here.
Experiments:
[1] = target: T1, DNA topoisomerase 4 (Staphylococcus epidermidis) (UniProt Q5HPI6+Q5HPI5); test: Inhibition of decatenation activity of DNA topoisomerase 4 in hospital methicillin-resistant Staphylococcus epidermidis 63/04 using kDNA as substrate at 1 to 4 ug/ml after 1 hr using ethidium bromide staining by agarose gel electrophoresis; format: protein assay
T1 sequence (Q5HPI5 whole entry, looked up): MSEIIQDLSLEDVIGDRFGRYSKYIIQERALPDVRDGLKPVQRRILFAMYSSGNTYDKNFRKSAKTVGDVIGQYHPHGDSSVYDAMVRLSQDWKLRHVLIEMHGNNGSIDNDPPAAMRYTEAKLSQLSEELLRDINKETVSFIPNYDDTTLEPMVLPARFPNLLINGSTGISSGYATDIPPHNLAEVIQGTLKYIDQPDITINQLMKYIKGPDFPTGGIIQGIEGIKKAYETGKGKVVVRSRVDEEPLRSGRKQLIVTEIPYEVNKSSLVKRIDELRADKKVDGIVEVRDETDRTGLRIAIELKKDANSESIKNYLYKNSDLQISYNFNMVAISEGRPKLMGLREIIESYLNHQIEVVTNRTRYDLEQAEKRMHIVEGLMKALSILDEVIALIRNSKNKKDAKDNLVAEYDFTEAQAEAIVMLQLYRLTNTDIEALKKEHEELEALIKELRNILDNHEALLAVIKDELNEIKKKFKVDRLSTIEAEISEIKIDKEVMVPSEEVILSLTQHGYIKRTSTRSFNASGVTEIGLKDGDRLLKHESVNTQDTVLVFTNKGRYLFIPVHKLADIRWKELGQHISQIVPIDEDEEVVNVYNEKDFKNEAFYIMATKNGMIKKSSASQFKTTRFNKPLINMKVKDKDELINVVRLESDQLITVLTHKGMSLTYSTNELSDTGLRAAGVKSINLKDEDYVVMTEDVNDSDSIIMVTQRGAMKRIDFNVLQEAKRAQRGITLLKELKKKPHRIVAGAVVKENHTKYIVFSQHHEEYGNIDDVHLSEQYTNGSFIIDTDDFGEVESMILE
T1 sequence (Q5HPI6 whole entry, looked up): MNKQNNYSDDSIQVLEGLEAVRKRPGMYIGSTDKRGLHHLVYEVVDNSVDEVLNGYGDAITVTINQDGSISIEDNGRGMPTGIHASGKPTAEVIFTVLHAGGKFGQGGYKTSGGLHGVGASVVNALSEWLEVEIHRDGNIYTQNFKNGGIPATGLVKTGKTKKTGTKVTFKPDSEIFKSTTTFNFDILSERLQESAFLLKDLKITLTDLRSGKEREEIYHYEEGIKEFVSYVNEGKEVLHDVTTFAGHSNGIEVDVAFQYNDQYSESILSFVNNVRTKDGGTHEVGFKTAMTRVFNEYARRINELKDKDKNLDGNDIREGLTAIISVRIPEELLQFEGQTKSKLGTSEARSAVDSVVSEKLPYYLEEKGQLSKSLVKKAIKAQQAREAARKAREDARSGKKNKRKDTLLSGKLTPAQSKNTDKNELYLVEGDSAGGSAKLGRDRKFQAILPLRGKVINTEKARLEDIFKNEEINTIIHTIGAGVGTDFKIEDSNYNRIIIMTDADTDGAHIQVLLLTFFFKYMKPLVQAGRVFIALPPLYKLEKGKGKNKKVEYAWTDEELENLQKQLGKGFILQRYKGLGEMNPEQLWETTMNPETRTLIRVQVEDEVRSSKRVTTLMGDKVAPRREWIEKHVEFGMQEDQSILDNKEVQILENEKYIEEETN

[2] = target: T1, DNA topoisomerase 4 (Staphylococcus epidermidis); test: Inhibition of decatenation activity of DNA topoisomerase 4 in hospital methicillin-resistant Staphylococcus epidermidis 31/04 using kDNA as substrate at 1 to 4 ug/ml after 1 hr using ethidium bromide staining by agarose gel electrophoresis; format: protein assay
[3] = tested on: Staphylococcus epidermidis; test: Inhibition of biofilm formation in Staphylococcus epidermidis 63/04 after 24 hrs using MTT staining by spectrophotometer analysis; format: functional, organism-based; conditions: 63/04, 24 h
How it was run: (§1)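 Biofilm was grown for 24 h at 37 °C in TSB with 0.5% glucose from 10^7 CFU/mL inoculum, mixed 1:1 with compound. Final concentrations were 0.125–4 or 0.25–8 µg/ml. Wells were PBS-washed and MTT-stained for 2 h at 37 °C, solubilized in DMSO/glycine buffer and read at 554 nm. IC50 (50% inhibition of biofilm formation) was taken from the dose-response curve; quadruplicates.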

[4] = target: T2, Topoisomerase IV (Staphylococcus aureus) (UniProt P0C1U9+P0C1S7); test: Inhibition of decatenation activity of DNA topoisomerase 4 in Staphylococcus aureus NCTC 4163 using kDNA as substrate at 32 ug/ml […] using ethidium bromide staining by agarose gel electrophoresis; format: protein-complex assay
[5] = target: T2, Topoisomerase IV (Staphylococcus aureus); test: Inhibition of decatenation activity of DNA topoisomerase 4 in Staphylococcus aureus ATCC 25923 using kDNA as substrate at 32 ug/ml after 1 hr using ethidium bromide staining by agarose gel electrophoresis; format: protein-complex assay
How it was run: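 Kit-supplied S. aureus topoisomerase IV, 1 U, with 200 ng kDNA in the supplied assay buffer. Reactions ran 30 min at 37 °C with compound at 1, 4 or 32 µg/ml. They were stopped with STEB and extracted with chloroform/isoamyl alcohol (24:1). Products were run on 1% agarose in TAE for 1 h at 120 V and visualised with ethidium bromide under UV. Controls were no-enzyme, no-compound and ±DMSO.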

[6] = tested on: Staphylococcus epidermidis; test: Inhibition of biofilm formation in Staphylococcus epidermidis 31/04 after 24 hrs using MTT staining by spectrophotometer analysis; format: functional, organism-based; conditions: 31/04, 24 h
[7] = target: T1, DNA topoisomerase 4 (Staphylococcus epidermidis); test: Inhibition of decatenation activity of DNA topoisomerase 4 in hospital methicillin-resistant Staphylococcus epidermidis 62/04 using kDNA as substrate at 1 to 4 ug/ml after 1 hr using ethidium bromide staining by agarose gel electrophoresis; format: protein assay
[8] = target: T1, DNA topoisomerase 4 (Staphylococcus epidermidis); test: Inhibition of decatenation activity of DNA topoisomerase 4 in hospital methicillin-resistant Staphylococcus epidermidis 62/04 using kDNA as substrate at 32 ug/ml after 1 hr using ethidium bromide staining by agarose gel electrophoresis; format: protein assay
[9] = target: T2, Topoisomerase IV (Staphylococcus aureus); test: Inhibition of decatenation activity of DNA topoisomerase 4 in hospital methicillin-resistant Staphylococcus aureus 57/05 using kDNA as substrate at 32 ug/ml after 1 hr using ethidium bromide staining by agarose gel electrophoresis; format: protein-complex assay
[10] = target: T1, DNA topoisomerase 4 (Staphylococcus epidermidis); conditions: 24/04, at 1 to 4 µg/mL
[11] = target: T1, DNA topoisomerase 4 (Staphylococcus epidermidis); test: Inhibition of decatenation activity of DNA topoisomerase 4 in Staphylococcus epidermidis ATCC 35984 using kDNA as substrate at 32 ug/ml after 1 hr using ethidium bromide staining by agarose gel electrophoresis; format: protein assay
[12] = tested on: Staphylococcus epidermidis; test: Inhibition of biofilm formation in Staphylococcus epidermidis 76/04 after 24 hrs using MTT staining by spectrophotometer analysis; format: functional, organism-based; conditions: 76/04, 24 h; how it was run: as §1
[13] = target: T2, Topoisomerase IV (Staphylococcus aureus); test: Inhibition of decatenation activity of DNA topoisomerase 4 in hospital methicillin-resistant Staphylococcus aureus 573/11 using kDNA as substrate at 1 to 4 ug/ml after 1 hr using ethidium bromide staining by agarose gel electrophoresis; format: protein-complex assay
[14] = target: T2, Topoisomerase IV (Staphylococcus aureus); test: Inhibition of decatenation activity of DNA topoisomerase 4 in hospital methicillin-resistant Staphylococcus aureus 522/11 using kDNA as substrate at 32 ug/ml after 1 hr using ethidium bromide staining by agarose gel electrophoresis; format: protein-complex assay
[15] = target: T1, DNA topoisomerase 4 (Staphylococcus epidermidis); test: Inhibition of decatenation activity of DNA topoisomerase 4 in hospital methicillin-resistant Staphylococcus epidermidis 23/04 using kDNA as substrate at 32 ug/ml after 1 hr using ethidium bromide staining by agarose gel electrophoresis; format: protein assay
[16] = target: T2, Topoisomerase IV (Staphylococcus aureus); test: Inhibition of decatenation activity of DNA topoisomerase 4 in Staphylococcus aureus ATCC 6538 using kDNA as substrate at 32 ug/ml […] using ethidium bromide staining by agarose gel electrophoresis; format: protein-complex assay
[17] = target: T1, DNA topoisomerase 4 (Staphylococcus epidermidis); test: Inhibition of decatenation activity of DNA topoisomerase 4 in hospital methicillin-resistant Staphylococcus epidermidis 151/04 using kDNA as substrate at 1 to 4 ug/ml after 1 hr using ethidium bromide staining by agarose gel electrophoresis; format: protein assay
[18] = target: T1, DNA topoisomerase 4 (Staphylococcus epidermidis); test: Inhibition of decatenation activity of DNA topoisomerase 4 in hospital methicillin-resistant Staphylococcus epidermidis 151/04 using kDNA as substrate at 32 ug/ml after 1 hr using ethidium bromide staining by agarose gel electrophoresis; format: protein assay
[19] = tested on: Mammalian orthoreovirus 1; test: Antiviral activity against Reovirus type-1 ATCC VR-214 infected in BHK cells assessed as protection against virus-induced cytopathogenicity after 3 to 4 days by MTT assay; format: functional, cell-based; conditions: Mammalian orthoreovirus 1, ATCC VR-214, BHK
How it was run: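 Cells seeded in 96-well plates (BHK 5x10^4, MDBK 3x10^4 cells/well), grown overnight to confluence, infected at m.o.i. 0.01 (BHK for Reo-1, MDBK for BVDV); serial compound dilutions in maintenance medium with 0.5% inactivated FBS added after 1 h; viability by MTT after 3–4 days at 37°C; EC50 for 50% protection by linear regression.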

[20] = tested on: CCRF-SB; test: Cytotoxicity against human CCRF-SB cells after 96 hrs by MTT assay; format: functional
How it was run: (§2)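 Leukaemia/lymphoma lines seeded at 1×10^5 cells/ml in RPMI-1640 with 10% FCS and penicillin/streptomycin; incubated with serial dilutions at 37°C, 5% CO2; viability by MTT after 96 h; value is concentration reducing proliferation by 50%, with untreated controls undergoing at least three rounds of multiplication.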

[21] = tested on: WIL2-NS; test: Cytotoxicity against human WIL2-NS cells after 96 hrs by MTT assay; format: functional; how it was run: as §2
[22] = tested on: Staphylococcus aureus; test: Ratio of ciprofloxacin MIC to compound MIC for hospital methicillin-resistant Staphylococcus aureus 79/05 after 18 hrs by twofold serial microdilution method; format: functional
How it was run: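 Ratio of MICs for ciprofloxacin and test agent, each from twofold serial broth microdilution in Mueller-Hinton broth following CLSI guidelines. DMSO stock was diluted in sterile water to 0.125–512 µg/mL, with a final inoculum of 10^5 CFU/mL.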

O=C(O)c1cn(C2CC2)c2cc(N3CCNCC3)c(F)cc2c1=O [CIPROFLOXACIN]
inhibition [1]: Active
inhibition [2]: Active
IC50 [3]: 7.14 µg/mL (≈ 21.5 µM)
inhibition [4]: Active
inhibition [5]: Active
IC50 [6]: 22.1 µg/mL (≈ 66.8 µM)
inhibition [7]: Active
inhibition [8]: Active
inhibition [9]: Active
inhibition [10]: Active
inhibition [11]: Active
IC50 [12]: 7.93 µg/mL (≈ 23.9 µM)
inhibition [13]: Active
inhibition [14]: Active
inhibition [15]: Active
inhibition [16]: Active
inhibition [17]: Active
inhibition [18]: Active

FC(F)(F)c1cccc(NC(S)=Nc2ccc(Cl)c(Cl)c2)c1
EC50 [19]: > 9.5 µM
CC50 [20]: 8.8 µM
CC50 [21]: 8 µM
Ratio [22]: 128

FC(F)(F)c1cccc(NC(S)=NCc2ccccc2)c1
EC50 [19]: > 45 µM
Ratio [22]: 128

FC(F)(F)c1cccc(NC(=S)Nc2ccc(Cl)cc2)c1
EC50 [19]: > 10 µM
CC50 [20]: 11 µM
CC50 [21]: 13 µM
Ratio [22]: 128

Fc1ccc(NC(=S)Nc2cccc(C(F)(F)F)c2)cc1Cl
inhibition [1]: Active
inhibition [2]: Active
EC50 [19]: > 10 µM
IC50 [3]: 2.39 µg/mL (≈ 6.85 µM)
inhibition [4]: Active
inhibition [5]: Active
IC50 [6]: 1.18 µg/mL (≈ 3.38 µM)
inhibition [7]: Active
inhibition [8]: Active
inhibition [9]: Active
inhibition [10]: Active
inhibition [11]: Active
CC50 [20]: 9.5 µM
IC50 [12]: 2.85 µg/mL (≈ 8.17 µM)
inhibition [13]: Active
CC50 [21]: 9 µM
inhibition [14]: Active
Ratio [22]: 128
inhibition [15]: Active
inhibition [16]: Active
inhibition [17]: Active
inhibition [18]: Active

FC(F)(F)c1cccc(NC(=S)Nc2cccc(Br)c2)c1
inhibition [1]: Active
inhibition [2]: Active
EC50 [19]: > 10 µM
IC50 [3]: 5 µg/mL (≈ 13.3 µM)
inhibition [4]: Active
inhibition [5]: Active
IC50 [6]: 3.76 µg/mL (≈ 10 µM)
inhibition [7]: Active
inhibition [8]: Active
inhibition [9]: Active
inhibition [10]: Active
inhibition [11]: Active
CC50 [20]: 9 µM
IC50 [12]: 2.98 µg/mL (≈ 7.94 µM)
inhibition [13]: Active
CC50 [21]: 9.9 µM
inhibition [14]: Active
Ratio [22]: 128
inhibition [15]: Active
inhibition [16]: Active
inhibition [17]: Active
inhibition [18]: Active

FC(F)(F)c1cccc(NC(=S)NCCc2ccccc2)c1
EC50 [19]: > 29 µM
Ratio [22]: 128

Fc1cccc(NC(=S)Nc2cccc(C(F)(F)F)c2)c1
EC50 [19]: > 9.4 µM
Ratio [22]: 128
